Compound activity (PubChem)
PRMT1 inh = blocks human protein arginine methyltransferase 1. Q99873. inhibition, % at 2.79 µM. recombinant PRMT1, activity-based probe fluorescence polarization. 1.3% of 370,000 active;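 active = inhibition above about 21% made by adding two undisclosed values, limit read from the data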
eLon inh = inhibitors of E. coli Lon protease; P0A9M0; purified E. coli Lon protease, fluorescence polarization; inhibition, % at 7.94 µM; 0.42% of 360,000 active; AID 602123; in the data active = inhibition above about 13%, passing the limit was not always enough;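 note: 0% = enzyme with probe and DMSO and 100% = no enzyme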
GSTO1 inh = counter-screen for RBBP9 inhibitors: inhibitors of human GSTO1. P78417. inhibition, % at 5.96 µM. recombinant GSTO1, activity-based probe fluorescence polarization. 1.1% of 300,000 active;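 active = inhibition above the campaign mean inhibition plus 3 SD, cut at about 35% in these data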;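 note: 0% = GSTO1-1 with DMSO and 100% = wells lacking GSTO1-1 enzyme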
Target sequence (P78417 whole entry, looked up): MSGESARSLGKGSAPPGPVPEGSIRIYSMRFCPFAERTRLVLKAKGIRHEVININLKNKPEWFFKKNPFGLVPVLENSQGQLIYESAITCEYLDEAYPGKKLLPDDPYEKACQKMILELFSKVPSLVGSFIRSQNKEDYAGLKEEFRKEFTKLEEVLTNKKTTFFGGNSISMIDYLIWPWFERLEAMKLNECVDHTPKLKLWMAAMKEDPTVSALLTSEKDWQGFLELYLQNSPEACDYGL
PAD4 FP inh = inhibitors of human PAD4 | Q9UM07 | recombinant PAD4, RCA probe fluorescence polarization | inhibition, % at 6.36 µM | 0.41% of 330,000 active | AID 485272;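 active = percent inhibition above a cutoff equal to the mean of all tested compounds plus 3 SD, cut at about 15% in these data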;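 note: 0% = PAD4 with RCA probe and DMSO and 100% = probe without PAD4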
TDP2 absorb = blocks human TDP2 phosphodiesterase activity. recombinant TDP2, T5PNP hydrolysis, p-nitrophenol absorbance 415 nm. inhibition, % at 12.8 µM. 0.34% of 370,000 active. AID 720702;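 active = inhibition above the mean of all tested compounds plus 3 SD, set per campaign, cut at about 25% in these data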;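 note: 0% = DMSO with enzyme and 100% = buffer with substrate but no TDP2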
Target sequence (O95551 whole entry, looked up): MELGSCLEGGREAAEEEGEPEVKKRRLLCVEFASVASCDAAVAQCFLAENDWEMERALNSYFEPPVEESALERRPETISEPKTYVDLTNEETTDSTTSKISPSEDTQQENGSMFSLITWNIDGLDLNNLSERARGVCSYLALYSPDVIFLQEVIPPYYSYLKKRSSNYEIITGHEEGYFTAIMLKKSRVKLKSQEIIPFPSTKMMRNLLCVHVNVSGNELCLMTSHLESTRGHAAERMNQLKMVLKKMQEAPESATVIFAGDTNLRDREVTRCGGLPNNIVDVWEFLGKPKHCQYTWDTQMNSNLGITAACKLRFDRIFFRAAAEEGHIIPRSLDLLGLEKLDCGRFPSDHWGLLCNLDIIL
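Read-out basis: percent inhibition. System: recombinant human TDP2. Buffer or medium: Mg2+-containing Tris-HCl buffer, pH 7.5. Repeats: single replicate. Timing: reaction 2 h, 37 °C. Benchmarks: high control without enzyme, low control DMSO plus TDP2. Probe or stimulus: 5 mM T5PNP. Doses: 12.8 µM only. Measured by: epi absorbance of p-nitrophenol freed from T5PNP by hydrolysis.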
PRMT1 inh conf = confirmation of human PRMT1 inhibitors; shares compounds with PRMT1 inh; recombinant His-PRMT1, activity-based probe fluorescence polarization; inhibition, % at 2.79 µM; 42% of 3,300 active; AID 687036;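 active = mean inhibition across replicates above the hit cutoff derived for the earlier primary screen, cut at about 22% in these data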
An asterisk follows results filed as active. Rows were chosen to be rich in hits. Some 2.5% of all compounds tested hit in one or more screens of this group.

Results for COC(=O)[C@]12C[C@H](CC(=O)N3CCN(C(=O)C4CC4)CC3)C(=O)N(Cc3cccc4ccccc34)C1=C[C@H](C(C)(C)C)O[C@@H]2C ?
PRMT1 inh: 1; TDP2 absorb: 1

Results for O=C(CSC1=NCCN1)Nc1ccccc1[N+](=O)[O-] ?
PRMT1 inh: 55*; eLon inh: -5; GSTO1 inh: 18; PAD4 FP inh: -2; TDP2 absorb: 7; PRMT1 inh conf: 19

What do the screens show for `COC(=O)C1CN(Cc2cn(CCC3OCCO3)nn2)CCS(=O)(=O)N1Cc1ccc(OC)cc1` (centres undefined)?
PRMT1 inh: 0; TDP2 absorb: -6

How did COc1ccccc1NS(=O)(=O)c1cc(N2Cc3ccccc3C2=N)ccc1N1CCOCC1 do in these assays?
PRMT1 inh: 27*; eLon inh: -3; GSTO1 inh: -4; PAD4 FP inh: -2; TDP2 absorb: -11; PRMT1 inh conf: 2

What do the screens show for `O=C(/C=C/c1ccccc1)CCN1CCOCC1`?
PRMT1 inh: 27*; eLon inh: 5; TDP2 absorb: 2; PRMT1 inh conf: 58*

How did CCCCCCC(=O)N(O)C1CC(=O)N(c2ccc(C)cc2)C1=O (centres undefined) do in these assays?
PRMT1 inh: 87*; eLon inh: -7; GSTO1 inh: -1; PAD4 FP inh: -2; TDP2 absorb: -14; PRMT1 inh conf: 91*

What do the screens show for `O=C(NCc1ccco1)c1cccnc1-c1nc2ccccc2s1`?
PRMT1 inh: 42*; eLon inh: 5; GSTO1 inh: 10; PAD4 FP inh: 9; TDP2 absorb: 5; PRMT1 inh conf: 46*

How did Cc1ccc(CNC(=O)CSc2nccn(-c3ccc(C)c(F)c3)c2=O)cc1 do in these assays?
PRMT1 inh: 37*; eLon inh: 3; GSTO1 inh: 3; PAD4 FP inh: -1; TDP2 absorb: 12; PRMT1 inh conf: 19

How did O=C(CSc1nnc(-c2ccccn2)o1)Nc1ccccc1 do in these assays?
PRMT1 inh: 3; eLon inh: 8; GSTO1 inh: 1; PAD4 FP inh: -4; TDP2 absorb: 3

What do the screens show for `COc1ccccc1N1CCN(C(=O)c2cc3c(C)nn(-c4ccccc4)c3s2)CC1`?
PRMT1 inh: 5; TDP2 absorb: 5

What do the screens show for `O=C(O)CCC(=O)Nc1ccc(N2CCCCCC2)cc1`?
PRMT1 inh: 31*; eLon inh: 6; GSTO1 inh: 5; PAD4 FP inh: 2; TDP2 absorb: 13; PRMT1 inh conf: 1

How did Cc1ccc(/C=N/n2c(-c3cccc(Cl)c3)n[nH]c2=S)o1 do in these assays?
PRMT1 inh: 26*; eLon inh: 5; GSTO1 inh: -10; PAD4 FP inh: -4; TDP2 absorb: -2; PRMT1 inh conf: 13

What do the screens show for `O=C1C=CC(=O)N1c1ccc(Nc2ccccc2)cc1`?
PRMT1 inh: 11; eLon inh: -5; TDP2 absorb: 13

How did COc1ccccc1NC(=O)/C(C#N)=C/C=C/c1ccco1 do in these assays?
PRMT1 inh: 28*; eLon inh: -14; GSTO1 inh: 6; PAD4 FP inh: -1; TDP2 absorb: 0; PRMT1 inh conf: 9

What do the screens show for `O=C(c1ccc(-c2ccc([N+](=O)[O-])cc2)o1)N1CCCCCCC1`?
PRMT1 inh: 31*; eLon inh: -3; PAD4 FP inh: -5; TDP2 absorb: -7; PRMT1 inh conf: -1

What do the screens show for `CC(C)c1ccc(C2C3CSCC=C3C(C#N)=C(N)C2(C#N)C#N)cc1` (centres undefined)?
GSTO1 inh: -9; PAD4 FP inh: -17

Results for O=C1C=C(c2ccc3[nH]ccc3c2)C[C@@H](c2ccc(Cl)cc2)C1 ?
PRMT1 inh: -3; eLon inh: 16; PAD4 FP inh: -4; TDP2 absorb: -16

What do the screens show for `CNc1ccccc1/C(O)=C(\C#N)C(=O)NCc1cccc2ccccc12`?
PRMT1 inh: 3; TDP2 absorb: -4

How did c1ccc(CSc2nnc(-c3cccs3)o2)cc1 do in these assays?
PRMT1 inh: -1; eLon inh: -4; GSTO1 inh: 2; PAD4 FP inh: 1; TDP2 absorb: -3

What do the screens show for `CC(C)c1ccc(-c2c(NCCc3ccccc3)c(=O)c2=O)cc1`?
PRMT1 inh: 9; eLon inh: -4; GSTO1 inh: -5; PAD4 FP inh: -4; TDP2 absorb: -13

What do the screens show for `O=C1CCC2(CCCCC2)N1CCCO`?
PRMT1 inh: 3; TDP2 absorb: 1

What do the screens show for `O=C(O)/C=C/C(=O)Nc1ccc(OC(F)(F)F)cc1Br`?
PRMT1 inh: 50*; eLon inh: 9; GSTO1 inh: 2; PAD4 FP inh: 3; TDP2 absorb: 1; PRMT1 inh conf: 5

What do the screens show for `CC1OC(Nc2ccc(N=Nc3ccccc3)cc2)C(O)C(O)C1O` (centres undefined)?
PRMT1 inh: -1; eLon inh: 3; GSTO1 inh: -5; PAD4 FP inh: -4; TDP2 absorb: -6

What do the screens show for `c1ccc(CSC2=NCCCN2)cc1`?
PRMT1 inh: 1; eLon inh: -1; GSTO1 inh: -2; PAD4 FP inh: 1; TDP2 absorb: -8

How did Cn1c2c(c(=O)n(C)c1=O)C(C(F)(F)F)(C(F)(F)F)N=C(c1ccccc1Cl)N2 do in these assays?
PRMT1 inh: -3; eLon inh: 1; GSTO1 inh: 1; PAD4 FP inh: 0; TDP2 absorb: -6

What do the screens show for `CC(=O)Nc1ccc(SCCCC(=O)c2ccccc2)cc1`?
PRMT1 inh: 35*; eLon inh: 0; GSTO1 inh: 7; PAD4 FP inh: 4; TDP2 absorb: -1; PRMT1 inh conf: 39*

What do the screens show for `CCOc1cccc(N)c1`?
eLon inh: -2; PAD4 FP inh: -3

What do the screens show for `Cc1nnc(Sc2cc(NCCCO)c([N+](=O)[O-])c3nonc23)s1`?
PRMT1 inh: 91*; eLon inh: 7; TDP2 absorb: -3; PRMT1 inh conf: 84*

What do the screens show for `O=C(CCc1ccccc1)N[C@H]1[C@@H](OC(=O)C2CC2)CCC[C@@]12C(=O)N(Cc1ccccc1)c1ccccc12`?
PRMT1 inh: 4; TDP2 absorb: -1

Results for COc1cc2c(cc1OC)CN(C(=O)CSc1ccccc1C)CC2 ?
PRMT1 inh: 33*; eLon inh: -3; PAD4 FP inh: -7; TDP2 absorb: 0; PRMT1 inh conf: 16
